The values below come from ChEMBL document CHEMBL1121580, “Comparison of biological effects of N-alkylated congeners of beta-phenethylamine derived from 2-aminotetralin, 2-aminoindan, and 6-aminobenzocycloheptene” (1980).

Calls of active or inactive are those of the source. The rule behind the calls is not given here.

The species named for assay [1] is Rattus norvegicus. In words: Evaluated for induce circling behavior in the rat expressed as rotational behavior (turns/h). In kind it is functional. In a few lines: (§1)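 Used male Sprague-Dawley rats (200–300 g) with unilateral substantia nigra 6-hydroxydopamine lesions. A single 10 mg/kg sc dose was given to four rats at the start of a 1-h automatic recording. Turns/h were recorded with direction (ipsilateral or contralateral); a mean above 100 counted as substantial circling.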

The species entered for assay [2] is Mus musculus. Nature of the assay: (§2) Evaluated for drug-induced inhibition of exploratory activity in mouse. The format is functional. More on the design: concentration or dose not given beside the values. In a few lines: (§3)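 Male Swiss-Webster mice (20–30 g) were acclimated for several days and tested in groups of three in an activity meter. Dosing was 10 mg/kg ip immediately before cage entry; controls got water on each test day. Counts from the 18 min starting at 6 min were summed as % reduction vs control. Three groups per compound; one-way ANOVA, Scheffé.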

The species entered for assay [3] is Mus musculus. Nature of the assay: Evaluated for analgesic activity and increase in reaction time in mouse by hotplate assay. In kind it is functional. More on the design: unit not given beside the values. A digest of the protocol:
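Male Swiss-Webster mice (20–30 g) got 10 mg/kg ip 10 min before a single exposure to a 55 ± 0.5 °C hot plate. End point was jumping or paw licking. Ten mice per drug, plus 10 saline controls each test day; also run after naloxone 5 mg/kg ip pretreatment. Mean latency (s) ± SEM; grouped Student's t test vs control.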

The species entered for assay [4] is Mus musculus. Described as §2. In kind it is functional. In a few lines: as §3
Assay [5] is filed under the species Felis catus. Nature of the assay: Evaluated for inhibition of pressor response during central sciatic nerve stimulation in cat. In kind it is functional. A digest of the protocol: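 In cats under pentobarbital sodium 30 mg/kg intrathoracic, left femoral arterial pressure was recorded. The central stump of the sectioned right sciatic nerve was stimulated at 4 Hz, 5 ms, supramaximal voltage for 30 s (pressor 30–60 mmHg). Compounds were given iv, followed 1 h, doses stepped by 0.48 log unit; at least six cats. Value is the calculated amount giving 50% pressor inhibition.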

For assay [6], the species on record is Canis familiaris. Nature of the assay: Evaluated for inhibition of pressor response during carotid occlusion in dog; IA = inactive. The format is functional, organism-based. Conditions: Canis lupus familiaris. A digest of the protocol: (§4)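 Dogs (8–15 kg) under thiopental sodium 15 mg/kg iv, then barbital sodium 200 mg/kg. Pressor response to bilateral carotid occlusion was monitored at least 1 h per dose. Doses changed by 0.48 log interval once responses returned to control. At least five dogs per compound; value is the calculated amount giving 50% inhibition of the pressor response.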

The species named for assay [7] is Canis familiaris. In words: Evaluated for inhibition of pressor response during carotid occlusion in dog. Conditions: Canis lupus familiaris. In kind it is functional. In a few lines:
as §4

The species entered for assay [8] is Canis familiaris. In words: Evaluated for inhibition of pressor response during carotid occlusion in dog. The format is functional. Conditions: Canis lupus familiaris. A digest of the protocol: as §4
The species entered for assay [9] is Canis familiaris. In words: Evaluated for inhibition of pressor response during carotid occlusion in dog at 0.5; IA = inactive. In kind it is functional, organism-based. Particulars: Canis lupus familiaris.
The species named for assay [10] is Rattus norvegicus. In words: Evaluated for induce circling behavior in the rat expressed as rotational behavior (turns/h); IA = inactive. In kind it is functional, organism-based. A digest of the protocol: as §1
Assay [11] relates to Canis familiaris. In words: Evaluated for inhibition of pressor response during carotid occlusion in dog at 0.5 mg/kg; IA = inactive. In kind it is functional, organism-based. Also on record: dose 0.5 mg/kg. Particulars: Canis lupus familiaris.

With `CCCNC1Cc2ccccc2C1.Cl`, the results for the Activity in [1] and in assay [3] were 6 turns hr-1 and 15, respectively. In addition, the Reduction in [2] amounted to 21.9%.
On to `CNC1CCc2ccccc2C1.Cl` (configuration not stated), for which the Activity in [1] is reported as 263 turns hr-1; in assay [3], 16. Also, the Reduction in [4] came out at 70.2%.
With `CC(C)N(C)C1CCc2ccccc2C1.Cl` (configuration not stated), the Activity in assay [1] is on record as 16 turns hr-1; in assay [3] it was 20.6. Also, in [2], the Reduction turned out to be 79.7%.
With `CC(C)NC1Cc2ccccc2C1.Cl`, the Activity in assay [1] is 25 turns hr-1; in assay [3] it was 17.8. Moreover, the Reduction in assay [2] is listed as 2.8%.
Broadly, the ED50 is the dose at which the effect has come halfway, by size or by number of responders. Turning to `CN(C)C1CCc2ccccc2C1.Cl` (configuration not stated), the Activity in [1] amounted to 53 turns hr-1; in [3], 24.2. This compound displayed an ED50 in [5] of 0.16 µmol/kg. The compound further returned a Reduction in assay [2] of 88.1%. Besides, the ED50 result in assay [6] was “inactive”.
`CCNC1CCc2ccccc2C1.Cl` (configuration not stated): the Activity came to 508 turns hr-1 in assay [1] and 29.6 in [3]. In addition, the ED50 in [5] worked out at 2.3 µmol/kg; in assay [7] it was 0.52 µmol/kg. The Reduction in [2] was 76.4%.
Consider `CCCN(CCC)C1CCc2ccccc2C1.Cl` (configuration not stated), for which the results for the Activity in assay [1] and in assay [3] were 734 turns hr-1 and 29.2, respectively. Moreover, the ED50 worked out at 0.09 µmol/kg in [5] and 0.22 µmol/kg in [8]. Also, the Reduction in assay [2] came to 76.5%.
Turning to `CCCN(CCC)C1Cc2ccccc2C1.Cl`, the Activity in [1] is 289 turns hr-1; in [3], 22. In [5], the 50% effect level (ED50) was put at a dose of 0.25 µmol/kg. In assay [2], the Reduction is 64%.
As to `CN(C)C1Cc2ccccc2C1.Cl`, the Activity in assay [1] was determined as 23 turns hr-1.
In the case of `CCN(CC)C1Cc2ccccc2C1.Cl`, the Activity in [1] came out at 304 turns hr-1; in [3] it was 33.9. Further, in assay [5], the ED50 stood at 1.14 µmol/kg. For the same compound, the Reduction in assay [2] worked out at 50.6%.
Take `CCCCNC1CCc2ccccc2C1.Cl` (configuration not stated): the Activity in [1] is 7 turns hr-1; in assay [3], 17.6. In [4], this compound yielded a Reduction of 20.7%.
`Br.CCCCN(CCCC)C1CCc2ccccc2C1` (configuration not stated): the results for the Activity in [1] and in assay [3] were 4 turns hr-1 and 12, respectively. In assay [2], the Reduction came out at 0.8%.
Regarding `CCCCNC1Cc2ccccc2C1.Cl`, the Activity in [1] is 3 turns hr-1; in [3], 17.7. This compound also displayed a Reduction in assay [2] of 7.1%.
For `CN(C)C1CCCc2ccccc2C1` (configuration not stated), in assay [9], the ED50 result was “inactive”.
For the compound `CNC1Cc2ccccc2C1.Cl`, the Activity in assay [1] was 6 turns hr-1; in assay [3], 28.6. The compound further returned a Reduction in assay [2] of 80.3%.
Turning to `Cl.NC1Cc2ccccc2C1`, the values for the Activity in assay [1] and in assay [3] were 27 turns hr-1 and 35.8, respectively. In [2], the Reduction amounted to 76%.
With `CCCN(CCC)C1CCCc2ccccc2C1` (configuration not stated), the outcome in assay [10] was inactive.
`CC(C)N(C)C1Cc2ccccc2C1.Cl`: the Activity in [1] stood at 15 turns hr-1; in [3], 29.4. In assay [2], this compound registered a Reduction of 64%.
As for `CCNC1Cc2ccccc2C1.Cl`, the figures for the Activity in [1] and in assay [3] were 17 turns hr-1 and 22.1, respectively. Besides, the Reduction in assay [2] is 73.6%.
In the case of `CC(C)NC1CCCc2ccccc2C1` (configuration not stated), the ED50 result in assay [11] is “inactive”.
For `CCCCN(CCCC)C1Cc2ccccc2C1.Cl`, the Activity came to 2 turns hr-1 in [1] and 11.7 in assay [3]. For the same compound, the Reduction in [2] came to 8.4%.
Consider `CCCNC1CCc2ccccc2C1.Cl` (configuration not stated), for which the Activity in [1] was 804 turns hr-1; in assay [3] it was 18.9. The ED50 was determined as 0.9 µmol/kg in [5] and 3.38 µmol/kg in [8]. Besides, the Reduction in assay [2] stood at 79%.
In [3], `CC(C)NC1CCc2ccccc2C1.Cl` (configuration not stated) returned an Activity of 27.
As for `NC1CCCc2ccccc2C1` (configuration not stated), the result in [10] was inactive.
For the compound `CCN(CC)C1CCc2ccccc2C1.Cl` (configuration not stated), the Activity in assay [1] is reported as 501 turns hr-1; in assay [3] it was 33.5. In addition, it took a dose of 0.35 µmol/kg to reach the 50% effect level in assay [5] (ED50). For the same compound, the Reduction in assay [2] was 73.4%.
In the case of `Cl.NC1CCc2ccccc2C1` (configuration not stated), the Activity stood at 104 turns hr-1 in assay [1] and 25.6 in assay [3]. In assay [2], this compound returned a Reduction of 55.1%.
